What was measured:
Format in all cases: cell-based
D(4) dopamine receptor = target: T1, D(4) dopamine receptor (Homo sapiens, UniProt P21917); assay: Displacement of [3H]-methylspiperone from human recombinant dopamine D4 receptor expressed in Stable HEK cells after 90 mins by microbeta scintillation counting method
T1 sequence (P21917 whole entry): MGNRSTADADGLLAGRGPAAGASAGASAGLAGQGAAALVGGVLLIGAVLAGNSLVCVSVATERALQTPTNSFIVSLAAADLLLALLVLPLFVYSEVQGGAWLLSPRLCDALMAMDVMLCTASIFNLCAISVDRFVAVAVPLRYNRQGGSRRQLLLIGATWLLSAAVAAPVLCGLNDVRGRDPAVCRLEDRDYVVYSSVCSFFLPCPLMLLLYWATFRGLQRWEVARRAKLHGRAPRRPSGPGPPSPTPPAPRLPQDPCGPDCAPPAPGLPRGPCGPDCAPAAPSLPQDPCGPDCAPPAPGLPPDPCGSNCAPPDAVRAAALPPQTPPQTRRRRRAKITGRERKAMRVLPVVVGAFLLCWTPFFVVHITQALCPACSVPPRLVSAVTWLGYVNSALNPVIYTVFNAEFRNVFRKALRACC
Summary of the method: (§1)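 Radioligand binding was run by the NIMH Psychoactive Drug Screening Program. Compounds were first screened at 10 μM. Those giving ≥50% binding were taken to full competition curves. Ki is reported as pKi from a sigmoidal curve fit of triplicate measurements in a single experiment; the error is the curve-fit error.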

D(3) dopamine receptor = D(3) dopamine receptor (Homo sapiens, UniProt P35462); assay: Displacement of [3H]-N-methylspiperone from human recombinant dopamine D3 receptor expressed in HEKT cells after 90 mins by microbeta scintillation counting method
D(3) dopamine receptor, sequence (P35462 whole entry): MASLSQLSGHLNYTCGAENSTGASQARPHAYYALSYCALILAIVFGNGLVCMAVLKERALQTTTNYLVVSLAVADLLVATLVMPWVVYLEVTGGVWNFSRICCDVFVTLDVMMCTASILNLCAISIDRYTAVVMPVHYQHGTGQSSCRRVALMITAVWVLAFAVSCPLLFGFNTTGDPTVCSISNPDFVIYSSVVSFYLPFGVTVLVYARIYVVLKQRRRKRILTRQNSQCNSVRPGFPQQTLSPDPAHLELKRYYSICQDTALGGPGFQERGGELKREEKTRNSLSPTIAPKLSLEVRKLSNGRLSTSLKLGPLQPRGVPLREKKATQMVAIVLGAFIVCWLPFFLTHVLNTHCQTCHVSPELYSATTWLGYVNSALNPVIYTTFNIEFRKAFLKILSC
Summary of the method: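 Radioligand binding run by the NIMH Psychoactive Drug Screening Program. Otherwise Ki comes from sigmoidal curve fits of triplicate measurements in a single experiment, or is averaged over repeated experiments each run in triplicate.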

[1] = target: T2, 5-hydroxytryptamine receptor 3A (Homo sapiens) (UniProt P46098); assay: Displacement of [3H]-GR65630 from human recombinant 5-HT3 receptor expressed in HEKT cells at 10 uM after 90 mins by microbeta scintillation counting method relative to control
T2 sequence (whole entry): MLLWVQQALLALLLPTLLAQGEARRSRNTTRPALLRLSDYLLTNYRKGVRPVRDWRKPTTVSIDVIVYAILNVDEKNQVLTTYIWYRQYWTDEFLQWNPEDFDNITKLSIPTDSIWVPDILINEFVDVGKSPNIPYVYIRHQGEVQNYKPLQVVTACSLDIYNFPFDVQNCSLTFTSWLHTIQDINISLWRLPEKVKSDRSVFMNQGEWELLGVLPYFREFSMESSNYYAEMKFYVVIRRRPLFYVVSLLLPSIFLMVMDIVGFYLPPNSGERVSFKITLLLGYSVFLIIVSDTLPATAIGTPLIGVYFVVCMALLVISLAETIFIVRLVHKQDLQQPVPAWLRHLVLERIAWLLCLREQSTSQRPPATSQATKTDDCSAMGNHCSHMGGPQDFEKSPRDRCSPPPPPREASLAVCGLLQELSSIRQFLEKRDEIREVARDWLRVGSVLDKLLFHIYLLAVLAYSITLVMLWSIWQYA
Summary of the method: (§2)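 Radioligand binding run by the NIMH Psychoactive Drug Screening Program. […] Otherwise Ki comes from sigmoidal curve fits of triplicate measurements in a single experiment, or is averaged over repeated experiments each run in triplicate.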

Histamine H1 receptor = Histamine H1 receptor (Homo sapiens, UniProt P35367); assay: Displacement of [3H]-Pyrilamine from human recombinant histamine H1 receptor expressed in stable HEK cells after 90 mins by microbeta scintillation counting method; summary of the method: as §1
Histamine H1 receptor, sequence (P35367 whole entry): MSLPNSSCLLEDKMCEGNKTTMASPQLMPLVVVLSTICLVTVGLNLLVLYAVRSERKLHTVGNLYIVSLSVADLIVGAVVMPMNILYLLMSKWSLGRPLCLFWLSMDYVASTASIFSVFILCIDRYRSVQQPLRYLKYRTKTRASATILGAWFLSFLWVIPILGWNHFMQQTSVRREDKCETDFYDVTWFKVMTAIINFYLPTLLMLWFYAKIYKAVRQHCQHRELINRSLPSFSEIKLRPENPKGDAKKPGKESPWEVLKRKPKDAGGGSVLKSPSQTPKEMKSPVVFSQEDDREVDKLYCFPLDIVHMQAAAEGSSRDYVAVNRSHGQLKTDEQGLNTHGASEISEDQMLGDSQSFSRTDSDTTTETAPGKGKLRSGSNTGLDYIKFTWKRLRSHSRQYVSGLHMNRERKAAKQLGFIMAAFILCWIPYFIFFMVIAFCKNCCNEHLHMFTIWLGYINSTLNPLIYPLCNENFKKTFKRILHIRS

[2] = target: Delta-type opioid receptor (Homo sapiens, UniProt P41143); assay: Displacement of [3H]-DADLE from human recombinant DOR receptor expressed in stable HEK cells after 90 mins by microbeta scintillation counting method; summary of the method: as §2
Delta-type opioid receptor, sequence (P41143 whole entry): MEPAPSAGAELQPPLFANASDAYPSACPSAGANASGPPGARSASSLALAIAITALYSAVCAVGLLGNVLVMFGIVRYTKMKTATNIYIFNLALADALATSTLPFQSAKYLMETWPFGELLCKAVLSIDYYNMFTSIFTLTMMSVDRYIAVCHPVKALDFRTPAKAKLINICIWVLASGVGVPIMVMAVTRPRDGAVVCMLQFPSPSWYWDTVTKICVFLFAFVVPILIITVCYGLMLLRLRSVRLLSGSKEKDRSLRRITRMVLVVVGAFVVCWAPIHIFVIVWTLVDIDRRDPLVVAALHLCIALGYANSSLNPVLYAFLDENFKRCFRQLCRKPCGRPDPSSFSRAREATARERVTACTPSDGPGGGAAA

[3] = target: Kappa-type opioid receptor (Homo sapiens, UniProt P41145); assay: Displacement of [3H]-U69593 from human recombinant KOR receptor expressed in stable HEK cells after 90 mins by microbeta scintillation counting method; summary of the method: as §1
Kappa-type opioid receptor, sequence (P41145 whole entry): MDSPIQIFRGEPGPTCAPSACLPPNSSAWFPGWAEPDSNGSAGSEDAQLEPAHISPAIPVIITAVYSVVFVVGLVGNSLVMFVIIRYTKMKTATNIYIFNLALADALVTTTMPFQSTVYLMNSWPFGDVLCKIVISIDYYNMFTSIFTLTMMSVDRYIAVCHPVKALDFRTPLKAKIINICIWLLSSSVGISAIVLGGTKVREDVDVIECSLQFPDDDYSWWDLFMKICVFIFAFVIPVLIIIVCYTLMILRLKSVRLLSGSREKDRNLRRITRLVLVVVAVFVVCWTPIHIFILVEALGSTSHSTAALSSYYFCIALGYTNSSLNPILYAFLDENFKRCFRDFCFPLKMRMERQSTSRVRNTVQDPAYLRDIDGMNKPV

[4] = target: 5-hydroxytryptamine receptor 1D (Homo sapiens, UniProt P28221); assay: Displacement of [3H]5-CT from human recombinant 5-HT1D receptor transiently expressed in HEKT cells after 90 mins by microbeta scintillation counting method; summary of the method: as §1
5-hydroxytryptamine receptor 1D, sequence (P28221 whole entry): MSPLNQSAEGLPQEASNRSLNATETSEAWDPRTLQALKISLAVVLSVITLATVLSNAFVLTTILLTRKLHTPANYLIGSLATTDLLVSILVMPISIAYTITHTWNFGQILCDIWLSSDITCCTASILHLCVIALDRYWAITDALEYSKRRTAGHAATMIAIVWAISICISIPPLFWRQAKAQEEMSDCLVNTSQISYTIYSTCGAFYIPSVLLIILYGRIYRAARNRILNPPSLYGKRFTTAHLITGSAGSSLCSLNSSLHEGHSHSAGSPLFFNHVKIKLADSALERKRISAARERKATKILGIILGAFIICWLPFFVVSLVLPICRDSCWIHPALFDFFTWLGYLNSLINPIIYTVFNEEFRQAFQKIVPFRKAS

[5] = target: Beta-3 adrenergic receptor (Homo sapiens, UniProt P13945); assay: Displacement of [3H]-CGP12177 from human recombinant adrenergic Beta3 receptor expressed in Flp-In HEK cells at 10 uM after 90 mins by microbeta scintillation counting method relative to control; summary of the method: as §2
Beta-3 adrenergic receptor, sequence (P13945 whole entry, looked up): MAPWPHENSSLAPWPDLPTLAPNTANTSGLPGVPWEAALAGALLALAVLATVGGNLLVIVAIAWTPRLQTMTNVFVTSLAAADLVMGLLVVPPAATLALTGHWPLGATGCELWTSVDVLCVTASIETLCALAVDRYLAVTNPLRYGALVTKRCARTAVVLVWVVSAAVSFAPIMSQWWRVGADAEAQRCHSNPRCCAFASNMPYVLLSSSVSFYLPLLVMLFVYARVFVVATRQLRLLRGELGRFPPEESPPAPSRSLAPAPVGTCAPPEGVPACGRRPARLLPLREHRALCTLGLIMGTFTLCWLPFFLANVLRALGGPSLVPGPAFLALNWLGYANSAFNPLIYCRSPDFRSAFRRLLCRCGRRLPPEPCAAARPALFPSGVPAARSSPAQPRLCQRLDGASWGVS

[6] = target: Sigma non-opioid intracellular receptor 1 (Homo sapiens, UniProt Q99720); assay: Displacement of [3H]-Pentazocine from human recombinant sigma1 receptor expressed in HEKT cells after 90 mins by microbeta scintillation counting method
Sigma non-opioid intracellular receptor 1, sequence (Q99720 whole entry): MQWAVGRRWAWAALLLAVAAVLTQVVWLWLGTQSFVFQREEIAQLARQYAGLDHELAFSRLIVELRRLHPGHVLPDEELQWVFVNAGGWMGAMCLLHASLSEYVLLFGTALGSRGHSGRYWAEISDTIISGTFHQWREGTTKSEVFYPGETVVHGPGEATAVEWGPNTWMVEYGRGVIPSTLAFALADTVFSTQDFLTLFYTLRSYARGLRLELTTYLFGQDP

[7] = target: T3, Alpha-1D adrenergic receptor (Homo sapiens) (UniProt P25100); assay: Displacement of [3H]-Prazosin from human recombinant adrenergic Alpha1D receptor expressed in cells at 10 uM after 90 mins by microbeta scintillation counting method relative to control
T3 sequence (whole entry): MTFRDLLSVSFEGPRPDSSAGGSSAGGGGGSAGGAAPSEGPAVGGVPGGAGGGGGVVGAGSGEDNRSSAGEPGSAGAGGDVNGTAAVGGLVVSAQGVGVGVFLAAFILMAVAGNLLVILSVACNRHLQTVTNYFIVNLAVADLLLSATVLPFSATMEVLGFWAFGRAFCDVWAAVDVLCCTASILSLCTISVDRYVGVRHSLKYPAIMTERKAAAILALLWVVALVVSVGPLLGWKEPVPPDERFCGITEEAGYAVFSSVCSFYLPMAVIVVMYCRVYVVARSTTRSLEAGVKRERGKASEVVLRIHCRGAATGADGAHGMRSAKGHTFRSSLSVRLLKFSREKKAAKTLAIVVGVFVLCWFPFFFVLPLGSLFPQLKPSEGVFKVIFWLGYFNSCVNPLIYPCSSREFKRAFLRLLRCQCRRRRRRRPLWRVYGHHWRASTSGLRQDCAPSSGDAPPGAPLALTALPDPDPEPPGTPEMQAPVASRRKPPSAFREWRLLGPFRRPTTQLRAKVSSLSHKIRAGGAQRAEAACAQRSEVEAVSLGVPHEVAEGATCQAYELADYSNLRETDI

D(1B) dopamine receptor = D(1B) dopamine receptor (Homo sapiens, UniProt P21918); assay: Displacement of [3H]-SCH23390 from human recombinant dopamine D5 receptor expressed in HEKT cells after 90 mins by microbeta scintillation counting method; summary of the method: as §1
D(1B) dopamine receptor, sequence (P21918 whole entry): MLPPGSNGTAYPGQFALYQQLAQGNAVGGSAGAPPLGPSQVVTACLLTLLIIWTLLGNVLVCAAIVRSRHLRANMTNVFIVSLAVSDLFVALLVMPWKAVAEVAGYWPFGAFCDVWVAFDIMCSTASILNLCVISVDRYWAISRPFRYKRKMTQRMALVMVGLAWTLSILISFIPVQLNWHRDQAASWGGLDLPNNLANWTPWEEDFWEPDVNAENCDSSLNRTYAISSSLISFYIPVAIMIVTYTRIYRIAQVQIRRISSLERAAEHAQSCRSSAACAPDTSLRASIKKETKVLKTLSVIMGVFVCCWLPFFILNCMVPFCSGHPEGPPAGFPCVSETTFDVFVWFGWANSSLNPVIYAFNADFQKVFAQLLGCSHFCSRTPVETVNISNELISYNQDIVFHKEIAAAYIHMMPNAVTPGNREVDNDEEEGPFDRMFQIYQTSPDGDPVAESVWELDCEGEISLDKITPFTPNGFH

[8] = target: T4, Muscarinic acetylcholine receptor M3 (Homo sapiens, UniProt P20309); assay: Displacement of [3H]-QNB/[3H]-NMS from human recombinant Muscarinic acetylcholine M3 receptor expressed in stable CHO cells after 90 mins by microbeta scintillation counting method; summary of the method: as §1
Target sequence in this assay (P20309 whole entry): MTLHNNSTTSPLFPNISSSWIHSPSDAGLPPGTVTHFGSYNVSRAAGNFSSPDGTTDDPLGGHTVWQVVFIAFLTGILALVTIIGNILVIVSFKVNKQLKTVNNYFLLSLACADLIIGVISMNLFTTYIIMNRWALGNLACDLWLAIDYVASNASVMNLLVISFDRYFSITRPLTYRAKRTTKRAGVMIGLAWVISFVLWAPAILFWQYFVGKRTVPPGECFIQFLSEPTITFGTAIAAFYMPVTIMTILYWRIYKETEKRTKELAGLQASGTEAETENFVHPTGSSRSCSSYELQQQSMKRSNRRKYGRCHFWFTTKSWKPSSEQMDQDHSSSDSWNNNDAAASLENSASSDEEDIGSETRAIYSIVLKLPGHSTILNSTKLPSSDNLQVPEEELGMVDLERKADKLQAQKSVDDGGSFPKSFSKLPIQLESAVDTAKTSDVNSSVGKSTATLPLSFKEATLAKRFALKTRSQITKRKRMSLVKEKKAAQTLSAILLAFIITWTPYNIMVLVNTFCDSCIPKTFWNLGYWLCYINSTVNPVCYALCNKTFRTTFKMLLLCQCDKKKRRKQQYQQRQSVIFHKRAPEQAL

Histamine H4 receptor = Histamine H4 receptor (Homo sapiens, UniProt Q9H3N8); assay: Displacement of [3H]-Histamine from human recombinant histamine H4 receptor expressed in HEKT cells at 10 uM after 90 mins by microbeta scintillation counting method relative to control; summary of the method: as §2
Histamine H4 receptor, sequence (Q9H3N8 whole entry): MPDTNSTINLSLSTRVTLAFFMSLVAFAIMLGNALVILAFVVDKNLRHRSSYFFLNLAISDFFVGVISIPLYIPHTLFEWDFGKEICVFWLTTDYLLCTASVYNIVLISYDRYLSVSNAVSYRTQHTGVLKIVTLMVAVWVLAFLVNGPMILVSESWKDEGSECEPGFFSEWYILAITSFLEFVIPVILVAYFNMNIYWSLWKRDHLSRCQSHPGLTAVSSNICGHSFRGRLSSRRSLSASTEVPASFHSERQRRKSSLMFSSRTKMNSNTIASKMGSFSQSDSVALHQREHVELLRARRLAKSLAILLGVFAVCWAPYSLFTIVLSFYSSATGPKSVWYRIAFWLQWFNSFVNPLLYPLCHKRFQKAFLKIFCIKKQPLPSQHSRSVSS

[9] = target: T4, Muscarinic acetylcholine receptor M3; assay: Displacement of [3H]-QNB/[3H]-NMS from human recombinant Muscarinic acetylcholine M3 receptor expressed in stable CHO cells at 10 uM after 90 mins by microbeta scintillation counting method relative to control
Target sequence in this assay (P20309 whole entry, looked up): as the sequence (P20309 whole entry) above

Row | SMILES | Ki (D(4) dopamine receptor) [µM] | Ki (D(3) dopamine receptor) [µM] | inhibition [1] [%] | Ki (Histamine H1 receptor) [µM] | Ki [2] [µM] | Ki [3] [µM] | Ki [4] [µM] | inhibition [5] [%] | Ki ([6]; read-out: Ki) [µM] | inhibition [7] [%] | Ki (D(1B) dopamine receptor) [µM] | Ki [8] [µM] | inhibition (Histamine H4 receptor) [%] | inhibition [9] [%] | Ki ([6]; read-out: pKi (converted)) [µM]
1 | COc1cc(OC)c2c(c1)OC[C@@]1(C)NCC[C@@H]21 (racemic) | > 10 | > 10 | < 50 | > 10 | > 10 | > 10 | > 10 | < 50 | 0.044 | < 50 | > 10 | > 10 | < 50 | < 50 | 
2 | C[C@@]12CN(c3ccccc3)c3ccccc3[C@@H]1CCN2 (racemic) | > 10 |  |  | > 10 | > 10 | > 10 | > 10 |  |  |  | > 10 | > 10 |  |  | 
3 | CC[C@H]1c2cc(OC)ccc2CC[C@@]1(C)N (racemic) | > 10 | > 10 | < 50 | 3.16 | > 10 | 0.316 | > 10 | < 50 |  | < 50 | > 10 | > 10 | < 50 | < 50 | 0.126
4 | CC[C@H]1c2cc(C)ccc2OC[C@@]1(C)N (racemic) | > 10 | > 10 | < 50 | > 10 | > 10 | > 10 | > 10 | < 50 |  | < 50 | > 10 | > 10 | < 50 | < 50 | 1
5 | CC[C@H]1c2ccccc2N(c2ccccc2)C[C@@]1(C)N (racemic) | 2 |  |  | > 10 | > 10 | > 10 | > 10 |  |  |  | > 10 | > 10 |  |  | 0.316

Reference: ChEMBL document CHEMBL4304834, “3-Amino-chromanes and Tetrahydroquinolines as Selective 5-HT2B, 5-HT7, or σ1 Receptor Ligands” (ACS Med Chem Lett, 2019)
